Experimental data taken from ChEMBL document CHEMBL1687720 (Antimicrob Agents Chemother, 2009).

Assays:
Plasmodium berghei = assay: Antimalarial activity against Plasmodium berghei infected in mouse assessed as reduction in parasite load at 10 mg/kg for 4 days treated postinfection measured on day 7; format: functional; design: scale not given: the % may be the effect or the level left
How it was run: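 Murine Plasmodium berghei infection model. Compound given subcutaneously at 10 mg/kg for 4 days after infection, 13 treated mice and 13 controls. Parasitemia is compared with untreated controls, with significance by Fisher's exact test.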

Plasmodium falciparum [1] = assay: Upregulation of glutathione synthetase mRNA level in Plasmodium falciparum 3D7 trophozoites at 126 nM after 18 hrs by RT-qPCR analysis relative to untreated control; format: functional
How it was run: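 Synchronized 3D7 trophozoites in RPMI/Albumax culture at 37°C under 3% O2, 3% CO2 were exposed 12, 15 or 18 h, then harvested by 0.02% saponin lysis. RNA was reverse-transcribed and analyzed by real-time PCR in quadruplicate. Quantification used ΔΔCT with 18S rRNA reference (LDH also checked), expressed as % of untreated control.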

A549 [2] = assay: Cytotoxicity against human A549 cells after 24 hrs by Trypan blue assay; conditions: a549, 24 h
A549 [3] = assay: Effect on thioredoxin reductase expression in human A549 cells assessed as transcript level at 24 nM after 24 hrs by RT-qPCR analysis relative to untreated control; format: functional; conditions: in the assay text read “24 µM” for “24 nM”
How it was run: (§1)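 A549 cells are seeded at 2.5 × 10^5 per 25-cm2 well. At 40–45% confluence they are treated for 24 h with 166 or 662 μM, 158 or 315 μM, or 5 or 24 μM compound; controls receive <5% DMSO. Total RNA is DNase-treated and qRT-PCR is run in quadruplicate. Values are normalized to GAPDH and given as % of untreated control.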

Plasmodium falciparum [4] = assay: Antiplasmodial activity against chloroquine-resistant Plasmodium falciparum K1 in presence of artemisinin; format: functional
Plasmodium falciparum [5] = assay: Antiplasmodial activity against chloroquine-resistant Plasmodium falciparum K1 in presence of quinine; format: functional
[6] = molecular target: T1, Glutathione reductase, mitochondrial (Homo sapiens) (UniProt P00390); assay: Inhibition of glutathione reductase in human A549 cells assessed as enzyme activity at 662 µM after 24 hrs relative to untreated control; design: scale not given: the % may be the effect or the level left
T1 sequence (whole entry): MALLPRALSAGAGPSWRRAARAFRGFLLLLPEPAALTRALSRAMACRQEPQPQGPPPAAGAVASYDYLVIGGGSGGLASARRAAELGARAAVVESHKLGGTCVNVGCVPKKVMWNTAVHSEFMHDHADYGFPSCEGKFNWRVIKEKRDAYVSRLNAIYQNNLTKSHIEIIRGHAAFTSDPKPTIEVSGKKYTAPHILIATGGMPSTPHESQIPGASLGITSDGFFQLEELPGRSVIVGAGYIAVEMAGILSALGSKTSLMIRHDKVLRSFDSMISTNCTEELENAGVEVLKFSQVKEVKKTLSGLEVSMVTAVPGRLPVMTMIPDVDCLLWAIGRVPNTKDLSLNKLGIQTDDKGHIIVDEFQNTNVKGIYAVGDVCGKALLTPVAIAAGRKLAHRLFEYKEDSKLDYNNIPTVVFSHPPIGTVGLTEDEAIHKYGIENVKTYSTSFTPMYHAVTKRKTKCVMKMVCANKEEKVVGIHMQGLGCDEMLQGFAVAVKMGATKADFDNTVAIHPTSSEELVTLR

Thioredoxin reductase = Thioredoxin reductase (Homo sapiens, UniProt Q16881+Q9NNW7+Q86VQ6); assay: Inhibition of thioredoxin reductase in human A549 cells assessed as enzyme activity at 166 µM after 24 hrs by DTNB assay relative to untreated control; design: scale not given: the % may be the effect or the level left
A549 [7] = assay: Inhibition of glutathione S-transferase in human A549 cells assessed as enzyme activity at 158 µM after 24 hrs relative to untreated control; design: scale not given: the % may be the effect or the level left
A549 [8] = assay: Effect on glutathione S-transferase expression in human A549 cells assessed as transcript level at 315 nM after 24 hrs by RT-qPCR analysis relative to untreated control; format: functional; conditions: in the assay text read “315 µM” for “315 nM”; how it was run: as §1
A549 [9] = assay: Inhibition of glutathione S-transferase in human A549 cells assessed as enzyme activity at 315 µM after 24 hrs relative to untreated control; design: scale not given: the % may be the effect or the level left

O=c1oc2c(O)c(O)c(O)c3c(=O)oc4c(O)c(O)c(O)c1c4c23 [CORULEOELLAGIC ACID]
Activity (Plasmodium berghei): 30%
Activity (Plasmodium falciparum [1]): 128%
Activity (A549 [2]): Non-toxic
Activity (A549 [3]): 73%

O=c1oc2c(O)c(O)cc3c(=O)oc4c(O)c(O)cc1c4c23 [ELLAGIC ACID]
FIC50 (Plasmodium falciparum [4]): 1
FIC50 (Plasmodium falciparum [5]): 1
Activity [6]: 85%
Activity (Thioredoxin reductase): 82%

O=c1oc2c(O)c(O)c(O)c3c(=O)oc4c(O)c(O)cc1c4c23 [FLAVELLAGIC ACID]
Activity (A549 [7]): 99%
Activity (A549 [8]): 164%
Activity (A549 [9]): 121%
